# Screening results: PubChem BioAssay, several laboratories
# TLR9-MyD88 inh – inhibitors of TLR9-MyD88 association in cells, primary screen, cell-based, CHO, BLA complementation, fluorescence | Toll-like receptor 9 (Homo sapiens) + Myeloid differentiation primary response protein … | CCF4 FRET ratio | inhibition, % at 4.98 µM | 340,000 compounds, 0.21% hits | AID 504734, 2011;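 active means inhibition above the mean over all tested compounds plus 3 SD, cut at about 21% in these data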;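 further: 0% = DMSO only wells and 100% = clavulanate BLA inhibitor control wells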
# Target sequence (Q99836 whole entry, looked up): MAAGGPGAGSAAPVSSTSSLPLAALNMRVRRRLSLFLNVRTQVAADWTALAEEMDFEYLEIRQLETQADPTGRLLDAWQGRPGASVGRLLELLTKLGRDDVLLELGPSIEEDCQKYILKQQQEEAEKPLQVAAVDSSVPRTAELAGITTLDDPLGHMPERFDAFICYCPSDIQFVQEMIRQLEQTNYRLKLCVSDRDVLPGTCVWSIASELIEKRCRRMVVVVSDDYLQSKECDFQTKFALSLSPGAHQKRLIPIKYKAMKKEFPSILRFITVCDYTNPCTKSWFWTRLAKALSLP
# Target sequence (Q9NR96 whole entry, looked up): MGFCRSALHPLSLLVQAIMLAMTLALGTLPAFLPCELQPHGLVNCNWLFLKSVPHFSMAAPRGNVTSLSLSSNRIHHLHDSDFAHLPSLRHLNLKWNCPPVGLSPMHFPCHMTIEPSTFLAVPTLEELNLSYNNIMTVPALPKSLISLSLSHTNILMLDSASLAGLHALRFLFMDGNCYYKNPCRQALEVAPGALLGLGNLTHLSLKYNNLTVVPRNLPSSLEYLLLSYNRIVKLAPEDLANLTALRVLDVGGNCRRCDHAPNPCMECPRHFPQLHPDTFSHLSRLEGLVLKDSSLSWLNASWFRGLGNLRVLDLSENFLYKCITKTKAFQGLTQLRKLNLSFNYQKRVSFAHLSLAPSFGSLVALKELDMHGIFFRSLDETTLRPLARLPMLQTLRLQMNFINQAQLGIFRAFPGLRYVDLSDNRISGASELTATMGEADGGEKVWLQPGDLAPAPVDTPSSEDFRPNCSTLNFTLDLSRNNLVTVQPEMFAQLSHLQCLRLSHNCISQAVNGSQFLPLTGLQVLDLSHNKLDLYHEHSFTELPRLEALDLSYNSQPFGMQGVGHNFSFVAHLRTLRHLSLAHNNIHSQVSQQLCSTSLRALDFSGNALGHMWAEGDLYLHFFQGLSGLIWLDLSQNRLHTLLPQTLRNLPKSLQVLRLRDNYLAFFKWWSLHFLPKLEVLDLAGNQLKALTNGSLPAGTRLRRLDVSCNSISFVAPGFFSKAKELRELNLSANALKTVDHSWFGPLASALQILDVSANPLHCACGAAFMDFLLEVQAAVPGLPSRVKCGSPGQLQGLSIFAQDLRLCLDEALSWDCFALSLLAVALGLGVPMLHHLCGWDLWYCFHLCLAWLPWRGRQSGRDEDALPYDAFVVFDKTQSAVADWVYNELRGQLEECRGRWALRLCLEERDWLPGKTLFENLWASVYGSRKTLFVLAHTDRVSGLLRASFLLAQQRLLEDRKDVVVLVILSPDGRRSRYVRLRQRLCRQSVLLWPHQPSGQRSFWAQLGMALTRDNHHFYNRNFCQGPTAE
# TLR4-MyD88 BLA – inhibitors of TLR4-MyD88 association in cells, primary screen, cell-based, HeLa CL3-4, BLA complementation, FRET ratio; Toll-like receptor 4 (Homo sapiens) + Myeloid differentiation primary response protein …; HeLa CL3-4 TLR4/MyD88 BLA complementation; inhibition, % at 8.4 µM; 200,000 compounds, 0.18% hits; in the data active means inhibition above about 25%;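 further: 0% = vehicle and 100% = reference inhibitor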
# NOD2-RIPK2 inh – NOD2-RIPK2 binding disruptors in cells, primary screen, fluorescence, CHO cells, BLA complementation | CCF4 ratio | inhibition, % at 4.98 µM | 360,000 compounds, 0.38% hits | AID 624267, 2012; in the data active means inhibition above about 21%;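 further: 0% = vehicle only and 100% = reference blocker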
# XBP1 UPR activ – activators of adaptive XBP1 UPR arm, primary screen, cell-based, CHO-XBP1 luciferase reporter, luminescence, uHTS; IRE1-XBP1 UPR activation; percent of tunicamycin response, DMSO as zero; activation, % at 20 µM; 330,000 compounds, 0.33% hits;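 active means versus positive control, 20 µM dose yields 30% or more activation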;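 further: 100% = tunicamycin at 10 µg/mL and 0% = DMSO only wells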
#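 Material: IRE1-XBP1 luciferase reporter CHO line / Quantity: one thousand reporter cells per well / Buffer or medium: F12 with 10% serum / Compound: 20 µM single concentration, DMSO 1% / Times: 6 h treatment, 37 °C / Detection: Steady-Glo luciferase glow luminescence, 10 min after reagent addition / Benchmarks: tunicamycin high, DMSO low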
# CHOP UPR activ – activators of apoptotic CHOP UPR arm, primary screen, cell-based, CHO-CHOP luciferase reporter, luminescence, uHTS; activation, % at 10 µM; UPR activation; percent of tunicamycin response over DMSO baseline; 330,000 compounds, 0.34% hits;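 active means at 10 µM dose, activation of 40% or more, normalized to positive control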;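 further: 100% = tunicamycin at 10 µg/mL and 0% = DMSO alone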
#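 assay system = CHO CHOP reporter cells | amount = 500 CHO-CHOP cells per well | buffer or medium = F12 with 10% FBS | incubation = 16-18 h cell attachment, then 6 h compound exposure, 37 °C | detection = luminescence read with Steady-Glo | read-out = percent activation relative to tunicamycin control | controls = tunicamycin high control, DMSO low control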
# CHOP inhibitor – inhibitors of CHOP promoter induction, primary screen, cell-based, unfolded protein response, luciferase reporter; CHO-K1 CHOP-promoter luciferase, tunicamycin-induced, 15-18 h; inhibition, % at 10 µM; 220,000 compounds, 3.8% hits;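 active means compounds that reduced the stress-induced luciferase reporter signal by more than about 70% of percent inhibition, limit read from the data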;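 further: 0% = tunicamycin plus vehicle and 100% = wells without tunicamycin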
# CHOP confirm – retest of CHOP induction inhibitors, confirmation, cell-based; shares compounds with CHOP inhibitor; CHO-CHOP promoter luciferase reporter, tunicamycin-induced, luminescence; inhibition, % at 10 µM; 2,100 compounds, 45% hits; AID 504437, 2011;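 active means mean of three repeat readings of reporter signal inhibition above a set limit, cut at about 70% in these data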;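 further: 0% = tunicamycin plus vehicle and 100% = wells lacking tunicamycin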
# * hit, by the source's call; nt = no result shown. Only a selection was taken, and hits are over-represented in it overall.
SMILES,TLR9-MyD88 inh,TLR4-MyD88 BLA,NOD2-RIPK2 inh,XBP1 UPR activ,CHOP UPR activ,CHOP inhibitor,CHOP confirm
CCc1nc2ccc(C(=O)NCc3cccs3)cn2c1N(CC)CCOC,nt,nt,6,nt,nt,nt,nt
CCCOc1ccc(N2C(=O)CC(SC(=NC)Nc3ccc(F)cc3)C2=O)cc1 (configuration not stated),-4,12,5,0,-1,100*,100*
CCN1CCN(S(=O)(=O)c2cc(OCC(=O)NC3CCCCC3)c(C)cc2Cl)CC1,-2,-4,-9,-1,-1,nt,nt
CCOC(=O)C1(C)CCCN1C(=O)c1cccc(F)c1 (configuration not stated),nt,nt,-5,nt,nt,nt,nt
CCCCNS(=O)(=O)c1ccc2nc(-c3cccnc3)cc(C(=O)NC3CCCC3)c2c1,3,nt,-2,5,4,102*,107*
COc1cc2c(cc1OC)CN(S(=O)(=O)c1cccc(F)c1)CC2,1,nt,4,2,-3,nt,nt
O=C(O)c1ccc(N/N=C/c2ccc(C(F)(F)F)cc2)cc1,1,1,-5,-7,-8,61,nt
CCOc1ccccc1NC(=O)CCSc1nc2n[nH]c(C)c2c(=N)n1-c1ccccc1Cl,-15,16,-17,110*,7,101*,10
CCCn1cnc2scc(-c3ccc(C)cc3)c2c1=O,-1,-11,-19,1,0,15,nt
Cc1c(-c2nc(N)nc(Nc3ccc(F)cc3)n2)oc2ccccc12,-7,20,3,7,5,106*,40
COCCn1c(=NC(=O)c2ccco2)sc2cc(C(=O)OC)ccc21,-6,5,-1,-1,-1,-7,nt
O=C(Oc1oc(-c2ccco2)nc1C=Nc1ccccc1)c1ccoc1,-5,4,-8,2,2,109*,-5
COc1ccc(/C=C/C(=O)NC(=S)NNC(=O)c2cccnc2)cc1,-10,-3,5,-3,0,98*,77*
COC(=O)Cn1c2ccc(OC)cc2c2nc3ccccc3nc21,-3,-22,1,9,1,-6,nt
COc1cccc(S(=O)(=O)N(C)C[C@H]2OCc3cnnn3CCCC(=O)N([C@H](C)CO)C[C@@H]2C)c1,-11,nt,-10,nt,nt,nt,nt
O=C(CCCOc1ccc(Cl)cc1Cl)N/N=C\C1CCCCC1,-2,5,-10,-1,1,105*,83*
CCc1ccc(-c2nc(CSCC(=O)NCc3ccco3)c(C)o2)cc1,5,7,-1,nt,nt,102*,135*
O=C(N/N=C/c1ccc(Br)s1)Nc1ccccc1,-3,1,-1,-2,4,97*,59
C[C@@H]1CN([C@@H](C)CO)C(=O)CCCn2nncc2CO[C@@H]1CN(C)C(=O)Nc1ccc(C(F)(F)F)cc1,3,nt,-1,nt,nt,nt,nt
Cc1cccc(NS(=O)(=O)c2ccc(C3CCCCC3)cc2)c1,1,7,-5,3,-1,107*,132*
CCOc1ccc(C2=C/C(=C/c3cccnc3)C(=O)O2)cc1,5,18,-3,3,3,103*,91*
CC(=O)N1CCN(c2ccc(NC(=O)c3ccc(OCc4ccccc4)cc3)cc2)CC1,-5,9,-7,0,-1,24,nt
CCc1ccc(OCc2n[nH]c(=S)n2C(C)CCCC(C)C)cc1 (configuration not stated),-5,-5,0,-2,0,105*,113*
Cc1ccccc1OCc1nc(-c2ccccc2)no1,-6,7,-3,3,6,100*,0
CC1CN(S(=O)(=O)c2cccc(C(=O)OC/C(O)=C(\C#N)c3nc4ccccc4[nH]3)c2)CC(C)O1 (configuration not stated),3,7,1,-1,1,106*,29
SMILES,TLR9-MyD88 inh,TLR4-MyD88 BLA,NOD2-RIPK2 inh,XBP1 UPR activ,CHOP UPR activ,CHOP inhibitor,CHOP confirm
CCCOc1ccccc1C1CC(=O)NC(C)=C1C(=O)OCC(C)C (configuration not stated),-3,-15,-8,1,2,99*,116*
Cc1nc2ccc(Cl)cc2[nH]1,-1,nt,-3,nt,nt,nt,nt
Cc1ccc(C(=O)Nc2nnc(-c3ccncc3)o2)cc1,-3,3,0,-1,3,-6,nt
Cc1ccc(C)c(N2CCN(C(=O)c3csc(C)c3C)CC2)c1,-5,3,-3,-2,4,65,nt
Cc1occc1-c1nnc(SC(C)C(=O)Nc2ccccc2F)o1 (configuration not stated),-3,nt,2,1,5,nt,nt
CCCC(=O)N1CCN(c2ccc(NC(=O)c3cc4ccccc4o3)cc2Cl)CC1,-1,-7,7,-8,-6,nt,109*
CC(C)COC(=O)/C(C#N)=C/c1c[nH]c2ccccc12,4,2,3,6,4,101*,-22
NC(=O)CC1(c2ccccc2)CCCCC1,4,nt,-11,nt,nt,nt,nt
Cc1ccc(C(=O)Oc2oc(-c3ccco3)nc2C=Nc2ccc(Cl)cc2)cc1,10,5,-13,7,31,101*,0
COc1ccc(-c2coc3c(C(=O)Nc4cccc(NS(C)(=O)=O)c4)cccc23)c(C)c1,nt,nt,1,nt,nt,nt,nt
O=c1[nH]cnc2scc(-c3ccc(-c4ccccc4)cc3)c12,4,7,-2,nt,nt,96*,-3
O=[N+]([O-])c1ccc(Nc2nc(N/N=C/c3cccc(F)c3)nc(N3CCCC3)n2)cc1,-6,0,-5,3,9,16,nt
COc1cc(CN2CCC(C(=O)NC(c3ccc(-c4ccccc4)cc3)c3cnccn3)CC2)cc(OC)c1 (configuration not stated),nt,nt,-3,nt,nt,nt,nt
COc1cc(C)nc(N2CCCC(C(=O)Nc3cccc(Cl)c3C)C2)n1 (configuration not stated),0,1,-11,2,-1,105*,95*
O=C(O)c1ccc(N/N=C/c2cn(Cc3ccc(F)cc3)c3ccccc23)cc1,0,nt,0,-1,0,4,nt
CC1=C(C(=O)N2CCOCC2)CC(CC(=O)NC(c2ccccc2)c2ccccc2)C(=O)N1CCCN1CCCC1=O (configuration not stated),5,nt,-14,nt,nt,nt,nt
COc1ccc(NC(=O)c2cc3cccc(OC)c3oc2=Nc2ccc(C(=O)O)cc2)cc1OC,-3,0,-2,nt,nt,103*,110*
COc1ccc(NS(=O)(=O)c2ccc3oc(SCc4ccc(F)cc4)nc3c2)cc1,8,1,2,0,-1,96*,58
